In brackets after ≈: the same amount, converted by molar mass. Activity calls are given as the source filed them. The rule behind the calls is not given here.
Columns and labels:
Aspergillus niger [1] = assay: Antifungal activity against Aspergillus niger MTCC 1108 after 48 hrs; type: functional
Curvularia lunata [2] = assay: Antifungal activity against Curvularia lunata MTCC 581 assessed as zone of inhibition at 80 uM after 48 hrs by disc diffusion method; type: functional; conditions: MTCC 581, 48 h, read-out: IZ
Procedure, shortened: (§1)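 Spores from 4-day potato dextrose agar cultures, suspended in sterile water at 1.5 × 10⁵ CFU/mL. 0.2 mL was spread on potato dextrose agar. 5 mm filter-paper discs soaked with test compound were laid on the lawn. Incubation was 48 h at 28 °C, then the inhibition zone was measured in mm. Fluconazole was the positive control and acetone the negative control.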

Pseudomonas aeruginosa [3] = assay: Antimicrobial activity against Pseudomonas aeruginosa ATCC 15499 assessed as diameter of inhibition zone at 20 uM after 24 hrs by Kirby -Baur disc diffusion method; type: functional
Procedure, shortened: (§2)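 Kirby-Bauer disc diffusion was used. Acetone stocks (160 µM) were serially doubled down to 80, 40 and 20 µM. 4 µL of each went onto 5 mm sterile paper discs, which were dried 30 min at 50 °C. Inoculum was 1.5 × 10⁸ CFU/mL diluted to 3 × 10² CFU/mL, and 50 µL was spread on Mueller-Hinton agar. After 24 h at 37 °C the inhibition-zone diameter was measured. Ciprofloxacin served as positive control.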

Trichoderma viride [4] = assay: Antifungal activity against Trichoderma viride MTCC 1107 assessed as zone of inhibition at 80 uM after 48 hrs by disc diffusion method; type: functional; conditions: MTCC 1107, 48 h, read-out: IZ; procedure, shortened: as §1
Bacillus cereus [5] = assay: Antimicrobial activity against Bacillus cereus MTCC 7350 after 24 hrs by broth micro serial dilution method; type: functional; conditions: MTCC 7350, 24 h
Procedure, shortened: (§3)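 This was broth microdilution in autoclaved Mueller-Hinton broth. 150 µL of compound per well was serially diluted […], and 50 µL of test organism was added. Plates were incubated 24 h at 37 °C and optical density was read.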

Curvularia lunata [6] = assay: Antifungal activity against Curvularia lunata MTCC 581 assessed as zone of inhibition at 20 uM after 48 hrs by disc diffusion method; type: functional; procedure, shortened: as §1
Bacillus cereus [7] = assay: Antimicrobial activity against Bacillus cereus MTCC 7350 assessed as diameter of inhibition zone at 80 uM after 24 hrs by Kirby -Baur disc diffusion method; type: functional; conditions: MTCC 7350, 24 h, read-out: DIZ; procedure, shortened: as §2
Salmonella typhi [8] = assay: Antimicrobial activity against Salmonella typhi ATCC 23564 after 24 hrs by broth micro serial dilution method; type: functional, Salmonella enterica subsp. enterica serovar Typhi; conditions: Salmonella enterica, ATCC 23564, 24 h
Trichoderma viride [9] = assay: Antifungal activity against Trichoderma viride MTCC 1107 after 48 hrs; type: functional; conditions: MTCC 1107, 48 h
Aspergillus flavus [10] = assay: Antifungal activity against Aspergillus flavus MTCC 1021 assessed as zone of inhibition at 80 uM after 48 hrs by disc diffusion method; type: functional; procedure, shortened: as §1
Escherichia coli [11] = assay: Antimicrobial activity against Escherichia coli ATCC 35218 assessed as diameter of inhibition zone at 40 uM after 24 hrs by Kirby -Baur disc diffusion method; type: functional; procedure, shortened: as §2
Aspergillus flavus [12] = assay: Antifungal activity against Aspergillus flavus MTCC 1021 after 48 hrs; type: functional
Trichoderma viride [13] = assay: Antifungal activity against Trichoderma viride MTCC 1107 assessed as zone of inhibition at 40 uM after 48 hrs by disc diffusion method; type: functional; procedure, shortened: as §1
Pseudomonas aeruginosa [14] = assay: Antimicrobial activity against Pseudomonas aeruginosa ATCC 15499 after 24 hrs by broth micro serial dilution method; type: functional; conditions: ATCC 15499, 24 h; procedure, shortened: as §3
Staphylococcus aureus [15] = assay: Antimicrobial activity against Staphylococcus aureus ATCC 11632 after 24 hrs by broth micro serial dilution method; type: functional; conditions: ATCC 11632, 24 h; procedure, shortened: as §3
Escherichia coli [16] = assay: Antimicrobial activity against Escherichia coli ATCC 35218 assessed as diameter of inhibition zone at 20 uM after 24 hrs by Kirby -Baur disc diffusion method; type: functional; procedure, shortened: as §2
Salmonella typhi [17] = assay: Antimicrobial activity against Salmonella typhi ATCC 23564 assessed as diameter of inhibition zone at 80 uM after 24 hrs by Kirby -Baur disc diffusion method; type: functional, Salmonella enterica subsp. enterica serovar Typhi; conditions: Salmonella enterica, ATCC 23564, 24 h; read-out: DIZ
Escherichia coli [18] = assay: Antimicrobial activity against Escherichia coli ATCC 35218 after 24 hrs by broth micro serial dilution method; type: functional; conditions: ATCC 35218, 24 h; procedure, shortened: as §3
Aspergillus niger [19] = assay: Antifungal activity against Aspergillus niger MTCC 1108 assessed as zone of inhibition at 80 uM after 48 hrs by disc diffusion method; type: functional; procedure, shortened: as §1
Staphylococcus aureus [20] = assay: Antimicrobial activity against Staphylococcus aureus ATCC 11632 assessed as diameter of inhibition zone at 80 uM after 24 hrs by Kirby -Baur disc diffusion method; type: functional; procedure, shortened: as §2
Escherichia coli [21] = assay: Antimicrobial activity against Escherichia coli ATCC 35218 assessed as diameter of inhibition zone at 80 uM after 24 hrs by Kirby -Baur disc diffusion method; type: functional; conditions: ATCC 35218, 24 h, read-out: DIZ; procedure, shortened: as §2
Trichoderma viride [22] = assay: Antifungal activity against Trichoderma viride MTCC 1107 assessed as zone of inhibition at 20 uM after 48 hrs by disc diffusion method; type: functional; procedure, shortened: as §1
Pseudomonas aeruginosa [23] = assay: Antimicrobial activity against Pseudomonas aeruginosa ATCC 15499 assessed as diameter of inhibition zone at 80 uM after 24 hrs by Kirby -Baur disc diffusion method; type: functional; conditions: ATCC 15499, 24 h, read-out: DIZ; procedure, shortened: as §2
Curvularia lunata [24] = assay: Antifungal activity against Curvularia lunata MTCC 581 after 48 hrs; type: functional; conditions: MTCC 581, 48 h
Salmonella typhi [25] = assay: Antimicrobial activity against Salmonella typhi ATCC 23564 assessed as diameter of inhibition zone at 20 uM after 24 hrs by Kirby -Baur disc diffusion method; type: functional; conditions: Salmonella enterica subsp. enterica serovar Typhi
Mus musculus = assay: Antiinflammatory activity in mouse assessed as inhibition of carrageenan-induced increase in paw volume at 200 mg/kg, ip administered 1 hr prior to carrageenan challenge measured after 3 hrs relative to control; type: functional; conditions: route intraperitoneal
Procedure, shortened: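 Mice were fasted 2 h and placed in groups of five. Controls received saline i.p. Phenylbutazone was given at 100 mg/kg i.p., curcumin at 200 mg/kg i.p., and derivatives at 200 mg/kg. After 1 h, 0.1 mL of 1% carrageenan in saline was injected subplantar into the right hind paw. Paw volume was followed by plethysmometer for 3 h, and % inhibition was calculated as (Vc − Vt)/Vc × 100.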

Salmonella typhi [26] = assay: Antimicrobial activity against Salmonella typhi ATCC 23564 assessed as diameter of inhibition zone at 40 uM after 24 hrs by Kirby -Baur disc diffusion method; type: functional, Salmonella enterica subsp. enterica serovar Typhi; conditions: Salmonella enterica, ATCC 23564, 24 h; read-out: DIZ
Pseudomonas aeruginosa [27] = assay: Antimicrobial activity against Pseudomonas aeruginosa ATCC 15499 assessed as diameter of inhibition zone at 40 uM after 24 hrs by Kirby -Baur disc diffusion method; type: functional; procedure, shortened: as §2
Curvularia lunata [28] = assay: Antifungal activity against Curvularia lunata MTCC 581 assessed as zone of inhibition at 40 uM after 48 hrs by disc diffusion method; type: functional; conditions: MTCC 581, 48 h, read-out: IZ; procedure, shortened: as §1

With `COc1cc(/C=C/C(=O)CC(=O)/C=C/c2ccc(O)c(OC)c2)ccc1O` [CURCUMIN] as the compound, how does the MIC (Aspergillus niger [1]) read?
Its MIC is “inactive”.

And the zone of inhibition at 80 µM (Curvularia lunata [2])?
The zone of inhibition at 80 µM was 11 mm.

And the “diameter of the inhibition zone (DIZ)” value (Pseudomonas aeruginosa [3])?
Its value is “inactive”.

What about the zone of inhibition at 80 µM (Trichoderma viride [4]) of the same compound?
The zone of inhibition at 80 µM was 9 mm.

And the MIC (Bacillus cereus [5])?
Its MIC is greater than 80 µM.

What about the “inhibition zone (IZ)” value (Curvularia lunata [6]) of the same compound?
The value was “inactive”.

What about the zone of inhibition at 80 µM (Bacillus cereus [7]) of the same compound?
The zone of inhibition at 80 µM was 9 mm.

What about the MIC (Salmonella typhi [8]) of the same compound?
Its MIC is greater than 80 µM.

What about the MIC (Trichoderma viride [9]) of the same compound?
The MIC was greater than 80 µM.

And the “inhibition zone (IZ)” value (Aspergillus flavus [10])?
Its value is “inactive”.

And the “diameter of the inhibition zone (DIZ)” value (Escherichia coli [11])?
The value was “inactive”.

What about the MIC (Aspergillus flavus [12]) of the same compound?
Its MIC is “inactive”.

And the “inhibition zone (IZ)” value (Trichoderma viride [13])?
The value was “inactive”.

And the MIC (Pseudomonas aeruginosa [14])?
The MIC was greater than 80 µM.

And the MIC (Staphylococcus aureus [15])?
The MIC was 80 µM (≈ 29.5 µg/mL).

And the “diameter of the inhibition zone (DIZ)” value (Escherichia coli [16])?
Its value is “inactive”.

And the zone of inhibition at 80 µM (Salmonella typhi [17])?
Its zone of inhibition at 80 µM is 11 mm.

What about the MIC (Escherichia coli [18]) of the same compound?
Its MIC is greater than 80 µM.

What about the “inhibition zone (IZ)” value (Aspergillus niger [19]) of the same compound?
Its value is “inactive”.

What about the “diameter of the inhibition zone (DIZ)” value (Staphylococcus aureus [20]) of the same compound?
The value was “inactive”.

And the zone of inhibition at 80 µM (Escherichia coli [21])?
Its zone of inhibition at 80 µM is 12 mm.

What about the “inhibition zone (IZ)” value (Trichoderma viride [22]) of the same compound?
Its value is “inactive”.

And the zone of inhibition at 80 µM (Pseudomonas aeruginosa [23])?
Its zone of inhibition at 80 µM is 11 mm.

What about the MIC (Curvularia lunata [24]) of the same compound?
The MIC was greater than 80 µM.

What about the “diameter of the inhibition zone (DIZ)” value (Salmonella typhi [25]) of the same compound?
Its value is “inactive”.

And the inhibition in vivo at 200 mg/kg (Mus musculus)?
Its inhibition in vivo at 200 mg/kg is 12.9%.

And the zone of inhibition at 40 µM (Salmonella typhi [26])?
Its zone of inhibition at 40 µM is 9 mm.

What about the “diameter of the inhibition zone (DIZ)” value (Pseudomonas aeruginosa [27]) of the same compound?
Its value is “inactive”.

And the zone of inhibition at 40 µM (Curvularia lunata [28])?
The zone of inhibition at 40 µM was 9 mm.
